One may read the IC50 as the concentration that inhibits the measured activity by half. Low readings indicate greater potency in that assay, high ones weaker potency in that assay.

Active and inactive are the calls of the source. The calls are words filed in the database; no cut-off is given here.

For one data set, the system named is CAKI-1. The experiment in a line: Cytotoxicity against human Caki1 cells assessed as decrease in cell viability incubated for 24 hrs by MTT assay. The class given is functional, cell-based. The method in brief: (§1)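 IC50 from an 8–10 point concentration gradient by MTT assay. Panel covers renal cell carcinoma and nasopharyngeal carcinoma lines. Values are mean ± SD, n = 3.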

Data set [1] deals with T1, MAP kinase-interacting serine/threonine-protein kinase 1 (Homo sapiens, UniProt Q9BUB5). The experiment in a line: Inhibition of human MNK1 using CREBtide substrate by gamma-[32P]-ATP competitive inhibition assay. Summed up: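 Run as the Eurofins KinaseProfiler radiometric assay, competitive with γ-[32P]-ATP. IC50 taken as the mean of independent experiments; the footnote gives two.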
Target sequence in this assay (Q9BUB5 whole entry): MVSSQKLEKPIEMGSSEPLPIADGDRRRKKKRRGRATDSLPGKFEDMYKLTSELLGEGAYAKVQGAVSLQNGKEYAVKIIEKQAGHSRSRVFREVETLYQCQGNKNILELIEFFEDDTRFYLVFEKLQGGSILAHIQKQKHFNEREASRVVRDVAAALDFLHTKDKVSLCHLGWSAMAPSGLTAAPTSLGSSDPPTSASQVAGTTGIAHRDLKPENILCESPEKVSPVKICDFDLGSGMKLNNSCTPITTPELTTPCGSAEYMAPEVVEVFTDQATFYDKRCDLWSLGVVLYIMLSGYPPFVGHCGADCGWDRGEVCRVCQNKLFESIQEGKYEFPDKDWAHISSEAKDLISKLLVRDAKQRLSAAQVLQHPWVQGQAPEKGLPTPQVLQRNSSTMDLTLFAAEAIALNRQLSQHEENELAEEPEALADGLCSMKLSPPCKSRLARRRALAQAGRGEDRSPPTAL

The test system of data set [2] is SUNE1. The experiment in a line: Cytotoxicity against human SUNE1 cells assessed as decrease in cell viability incubated for 24 hrs by MTT assay. The class given is functional, cell-based. Summed up: as §1
A general note: Tetrazolium dyes change colour on reduction, which living cells bring about.

In the next data set the test system is A498. The experiment in a line: Cytotoxicity against human A498 cells assessed as decrease in cell viability incubated for 24 hrs by MTT assay. The class given is functional, cell-based. Summed up: as §1
The subject of the next data set is CNE. The experiment in a line: Cytotoxicity against human CNE1 cells assessed as decrease in cell viability incubated for 24 hrs by MTT assay. The class given is functional, cell-based. Summed up: as §1
The species named for another data set is Homo sapiens. Kind of data set: Cytotoxicity against human HNE1 cells assessed as decrease in cell viability incubated for 24 hrs by MTT assay. In kind it is functional, cell-based. Summed up:
as §1

Data set [3] relates to 786-0. Kind of data set: Cytotoxicity against human 786-O cells assessed as decrease in cell viability incubated for 24 hrs by MTT assay. The class given is functional, cell-based. Summed up: as §1
For another data set, the system named is CNE-2. The experiment in a line: Cytotoxicity against human CNE2 cells assessed as decrease in cell viability incubated for 24 hrs by MTT assay. In kind it is functional, cell-based. The method in brief: as §1
Data set [4] deals with SUNE1. The experiment in a line: Induction of apoptosis in human SUNE1 cells assessed as viable cells at 1 uM incubated for 24 hrs by Annexin-V/propidium iodide staining based flow cytometric method (reference value: 93.79%). In kind it is functional. Conditions: SUNE1, 24 h, read-out: Activity. For orientation: In flow cytometry, cells or beads pass a laser one at a time.

Data set [5] concerns 786-0. Kind of data set: Induction of apoptosis in human 786-O cells assessed as late apoptotic cells at 1 uM incubated for 24 hrs by Annexin-V/propidium iodide staining based flow cytometric method (reference value: 3.80%). The class given is functional.
The subject of data set [6] is 786-0. The experiment in a line: Effect on total ERK1/2 protein expression in human 786-O cells incubated for 24 hrs by Western blot analysis relative to control. The class given is cell-based. Conditions: 786-0, 24 h. The method in brief:
(§2)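 Cells treated 24 h at 1 µM. The test compound was also given 6 h. Cells harvested, trypsinised and washed twice in cold PBS, then lysed in RIPA buffer on ice and sonicated. Lysate centrifuged cold at 10000 g for 30 min. Supernatant protein quantified, run on SDS-PAGE, transferred to PVDF and probed for ERK1/2, pERK1/2, MNK1, eIF4E and p-eIF4E.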
(In general: A western blot detects proteins with antibodies after separation by electrophoresis.)

Data set [7] has as its system SUNE1. Kind of data set: Induction of apoptosis in human SUNE1 cells incubated for 24 hrs by Annexin-V/propidium iodide staining based flow cytometric method (reference value: 93.79%). In kind it is functional, cell-based.
Data set [8] deals with 786-0. The experiment in a line: Induction of apoptosis in human 786-O cells incubated for 24 hrs by Annexin-V/propidium iodide staining based flow cytometric method. In kind it is functional, cell-based.
Data set [9] deals with 786-0. The experiment in a line: Induction of apoptosis in human 786-O cells assessed as viable cells at 5 uM incubated for 24 hrs by Annexin-V/propidium iodide staining based flow cytometric method (reference value: 93.63%). Conditions: 786-0, 24 h, read-out: Activity. The class given is functional.
Data set [10] relates to 786-0. The experiment in a line: Induction of apoptosis in human 786-O cells assessed as early apoptotic cells at 5 uM incubated for 24 hrs by Annexin-V/propidium iodide staining based flow cytometric method (reference value: 1.74%). The class given is functional.
Data set [11] relates to SUNE1. The experiment in a line: Effect on total MNK1 protein expression in human SUNE1 cells incubated for 24 hrs by Western blot analysis relative to control. In kind it is ADME, cell-based. Conditions: sune1, 24 h. The method in brief:
as §2

The target in data set [12] is T1, MAP kinase-interacting serine/threonine-protein kinase 1. The experiment in a line: Inhibition of MNK1 in human 786-O cells assessed as decrease in eIF4E phosphorylation at 1 uM incubated for 24 hrs by Western blot analysis relative to control. In kind it is cell-based. Summed up:
as §2
Target sequence in this assay (Q9BUB5 whole entry, looked up): as the sequence (Q9BUB5 whole entry) above

Data set [13] has as its system SUNE1. Kind of data set: Induction of apoptosis in human SUNE1 cells assessed as late apoptotic cells at 5 uM incubated for 24 hrs by Annexin-V/propidium iodide staining based flow cytometric method (reference value: 4.11%). In kind it is functional.
In data set [14] the target is T2, Mitogen-activated protein kinase; ERK1/ERK2 (Homo sapiens) (UniProt P27361+P28482). The experiment in a line: Inhibition of ERK1/2 phosphorylation in human SUNE1 cells at 1 uM incubated for 24 hrs by Western blot analysis relative to control. The class given is cell-based. Summed up:
as §2

For data set [15], the system named is 786-0. The experiment in a line: Induction of apoptosis in human 786-O cells assessed as necrotic cells at 5 uM incubated for 24 hrs by Annexin-V/propidium iodide staining based flow cytometric method (reference value: 0.83%). The class given is functional.
Data set [16] has as its system SUNE1. The experiment in a line: Induction of apoptosis in human SUNE1 cells assessed as necrotic cells at 1 uM incubated for 24 hrs by Annexin-V/propidium iodide staining based flow cytometric method (reference value: 1.07%). The class given is functional.
Data set [17] has as its system 786-0. Kind of data set: Induction of apoptosis in human 786-O cells assessed as late apoptotic cells at 5 uM incubated for 24 hrs by Annexin-V/propidium iodide staining based flow cytometric method (reference value: 3.80%). In kind it is functional.
For data set [18], the system named is SUNE1. Kind of data set: Induction of apoptosis in human SUNE1 cells assessed as early apoptotic cells at 5 uM incubated for 24 hrs by Annexin-V/propidium iodide staining based flow cytometric method (reference value: 1.03%). In kind it is functional.
For data set [19], the system named is 786-0. The experiment in a line: Induction of apoptosis in human 786-O cells assessed as necrotic cells at 1 uM incubated for 24 hrs by Annexin-V/propidium iodide staining based flow cytometric method (reference value: 0.83%). The class given is functional.
Data set [20] deals with 786-0. The experiment in a line: Effect on total MNK1 protein expression in human 786-O cells incubated for 24 hrs by Western blot analysis relative to control. In kind it is cell-based. Conditions: 786-0, 24 h. The method in brief: as §2
Data set [21] relates to 786-0. Kind of data set: Induction of apoptosis in human 786-O cells assessed as early apoptotic cells at 1 uM incubated for 24 hrs by Annexin-V/propidium iodide staining based flow cytometric method (reference value: 1.74%). The class given is functional.
For data set [22], the system named is SUNE1. Kind of data set: Induction of apoptosis in human SUNE1 cells assessed as viable cells at 5 uM incubated for 24 hrs by Annexin-V/propidium iodide staining based flow cytometric method (reference value: 93.79%). The class given is functional. Conditions: SUNE1, 24 h, read-out: Activity.
Data set [23] deals with SUNE1. Kind of data set: Induction of apoptosis in human SUNE1 cells assessed as necrotic cells at 5 uM incubated for 24 hrs by Annexin-V/propidium iodide staining based flow cytometric method (reference value: 1.07%). In kind it is functional.
The test system of data set [24] is SUNE1. Kind of data set: Induction of apoptosis in human SUNE1 cells assessed as late apoptotic cells at 1 uM incubated for 24 hrs by Annexin-V/propidium iodide staining based flow cytometric method (reference value: 4.11%). The class given is functional.
For data set [25], the target named is T2, Mitogen-activated protein kinase; ERK1/ERK2 (Homo sapiens). The experiment in a line: Inhibition of ERK1/2 phosphorylation in human 786-O cells at 1 uM incubated for 24 hrs by Western blot analysis relative to control. In kind it is cell-based. The method in brief: as §2
For data set [26], the system named is SUNE1. Kind of data set: Effect on total eIF4E protein expression in human SUNE1 cells incubated for 24 hrs by Western blot analysis relative to control. In kind it is ADME, cell-based. Conditions: sune1, 24 h. The method in brief:
as §2

The subject of data set [27] is SUNE1. Kind of data set: Induction of apoptosis in human SUNE1 cells assessed as early apoptotic cells at 1 uM incubated for 24 hrs by Annexin-V/propidium iodide staining based flow cytometric method (reference value: 1.03%). The class given is functional.
Data set [28] deals with 786-0. Kind of data set: Induction of apoptosis in human 786-O cells assessed as viable cells at 1 uM incubated for 24 hrs by Annexin-V/propidium iodide staining based flow cytometric method (reference value: 93.63%). Conditions: 786-0, 24 h, read-out: Activity. The class given is functional.
In data set [29] the test system is SUNE1. Kind of data set: Effect on total ERK1/2 protein expression in human SUNE1 cells incubated for 24 hrs by Western blot analysis relative to control. In kind it is ADME, cell-based. Conditions: sune1, 24 h. Summed up: as §2
Data set [30] concerns 786-0. Kind of data set: Effect on total eIF4E protein expression in human 786-O cells incubated for 24 hrs by Western blot analysis relative to control. In kind it is cell-based. Conditions: 786-0, 24 h. Summed up:
as §2

T2 sequence (P27361 whole entry, looked up): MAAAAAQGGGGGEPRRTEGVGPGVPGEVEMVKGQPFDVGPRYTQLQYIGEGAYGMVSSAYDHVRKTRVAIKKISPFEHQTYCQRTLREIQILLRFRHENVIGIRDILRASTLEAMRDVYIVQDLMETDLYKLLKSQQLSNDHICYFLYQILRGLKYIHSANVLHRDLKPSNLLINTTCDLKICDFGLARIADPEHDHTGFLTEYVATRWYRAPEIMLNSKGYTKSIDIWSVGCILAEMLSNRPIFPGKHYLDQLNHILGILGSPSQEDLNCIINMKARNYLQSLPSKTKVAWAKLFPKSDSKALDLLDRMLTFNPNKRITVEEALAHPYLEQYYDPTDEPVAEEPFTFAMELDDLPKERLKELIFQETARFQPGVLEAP
T2 sequence (P28482 whole entry, looked up): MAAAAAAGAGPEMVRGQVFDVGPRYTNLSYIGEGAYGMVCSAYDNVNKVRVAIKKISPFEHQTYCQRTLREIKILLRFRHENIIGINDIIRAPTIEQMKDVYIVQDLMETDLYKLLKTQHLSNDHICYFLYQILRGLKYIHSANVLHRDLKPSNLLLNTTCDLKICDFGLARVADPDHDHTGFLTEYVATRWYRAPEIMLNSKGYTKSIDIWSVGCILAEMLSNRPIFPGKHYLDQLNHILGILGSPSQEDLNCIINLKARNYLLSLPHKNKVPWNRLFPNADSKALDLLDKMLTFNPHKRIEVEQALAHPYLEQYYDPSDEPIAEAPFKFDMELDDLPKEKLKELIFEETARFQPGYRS

As to `COc1ccc(S(=O)(=O)N2CCc3c(sc4ncnc(Nc5ccc(Cl)cc5F)c34)C2)cc1`, the result in the data set on CAKI-1, in the data set with SUNE1 [2], with A498, in the data set with CNE, in the data set filed under Homo sapiens and in the data set with 786-0 [3] was Active. For the same molecule, the result in the data set on CNE-2 was Active. In data set [1], this molecule displayed an IC50 of 1150 nM.

For `COc1ccc(S(=O)(=O)N2CCc3c(sc4ncnc(Nc5ccc(F)cc5F)c34)C2)cc1`, the result with CAKI-1, in the data set on SUNE1 [2], in the data set with A498, in the data set with CNE, in the data set listed under Homo sapiens and in the data set on 786-0 [3] was Active. Further, the outcome in the data set on CNE-2 was Active. Also, the IC50 in [1] was found to be 830 nM.

For `COc1ccc(S(=O)(=O)N2CCc3c(sc4ncnc(Nc5ccc(F)cc5OC)c34)C2)cc1`, the viability at 1 µM in the data set with SUNE1 [4] was 36.6%; with 786-0 [28], 68.9%. In addition, the result with CAKI-1, with SUNE1 [2], in the data set with A498, in the data set with CNE, in the data set filed under Homo sapiens and with 786-0 [3] was Active. Moreover, in the data set on CNE-2, the outcome was Active. This molecule returned an IC50 in [1] of 650 nM. Moreover, the Activity was 8.5% in the data set on 786-0 [5]; “Non-Toxic” in the data set on 786-0 [6]; “Dose-dependent effect” in the data set on SUNE1 [7]; “Dose-dependent effect” with 786-0 [8]; 37.44% in the data set with 786-0 [10]; “Non-Toxic” in the data set on SUNE1 [11]. The Activity in the data set on SUNE1 [13] was found to be 10.61%; in the data set with 786-0 [15], 7.88%; in the data set on SUNE1 [16], 10.6%; with 786-0 [17], 11.79%; in the data set on SUNE1 [18] it was 49.87%; with 786-0 [19], 4.64%. Moreover, the Activity result is listed as “Non-Toxic” in the data set on 786-0 [20]; 17.94% in the data set on 786-0 [21]; 3.52% in the data set with SUNE1 [23]; 18.18% with SUNE1 [24]; “Non-Toxic” with SUNE1 [26]; 34.6% in the data set on SUNE1 [27]. Further, the Activity result in the data set on SUNE1 [29] and in the data set on 786-0 [30] was “Non-Toxic” each time. Moreover, the viability at 5 µM in the data set on 786-0 [9] stood at 42.9%; in the data set on SUNE1 [22], 35.9%. The inhibition entry in data set [12] was “Dose-dependent effect”. Moreover, the inhibition entry in data set [14] and in data set [25] was “inactive” throughout.

For the molecule `COc1ccc(S(=O)(=O)N2CCc3c(sc4ncnc(Nc5ccc(F)cc5Br)c34)C2)cc1`, the outcome in the data set with CAKI-1, with SUNE1 [2], in the data set on A498, in the data set with CNE, in the data set filed under Homo sapiens and in the data set with 786-0 [3] was Active. The result in the data set with CNE-2 was Active. The half-maximal inhibitory concentration (IC50) in data set [1] came out at 1000 nM.

The values above are taken from ChEMBL document CHEMBL4340542, “Design, synthesis and biological evaluation of 4-aniline-thieno[2,3-d]pyrimidine derivatives as MNK1 inhibitors against renal cell carcinoma and nasopharyngeal carcinoma” (Bioorg Med Chem, 2019).
